Measurements from ChEMBL document CHEMBL1125170, “A novel series of selective leukotriene antagonists: exploration and optimization of the acidic region in 1,6-disubstituted indoles and indazoles” (1990).
Active and inactive are the calls of the source. The rule behind the calls is not given here.

Experiments:
[1] = system: Cavia porcellus; test: In vivo percent protection against aerosolized LTD4 induced dyspnea in guinea pig at 30 umol/kg po (180 minutes post oral dosing); 67/11; format: functional
[2] = system: Cavia porcellus; test: In vivo percent protection against aerosolized LTD4 induced dyspnea in guinea pig at 30 umol/kg po (60 minutes post oral dosing); 48/12; format: functional
[3] = species on record: Cavia porcellus; test: In vitro antagonism of 8 nM of peptidoleukotriene (LTE4) induced contraction of guinea pig tracheal spirals at 0.033 X E-7M concentration; format: functional, Trachea
Outline: (§1)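 Guinea pig tracheal spirals held at 37 °C in modified Krebs' (mM: NaCl 119, KCl 4.6, CaCl2 1.8, MgCl2 0.5, NaHCO3 24.9, NaH2PO4 1.0, glucose 11.1) plus indomethacin 5 μM, resting tension 2 g, isometric recording. After reproducible 8 nM LTE4 responses, compound added for 10 min, then rechallenged. % inhibition is adjusted for the paired vehicle tissue. At least four spirals, paired t test.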

[4] = species on record: Cavia porcellus; test: In vitro antagonism of 8 nM of peptidoleukotriene (LTE4) induced contraction of guinea pig tracheal spirals at 0.33 X E-7M concentration; format: functional, Trachea; outline: as §1
[5] = biological target: T1, Cysteinyl leukotriene receptor 1 (Cavia porcellus) (UniProt Q2NNR5); test: Dissociation constant KB = [antagonist]/(dose ratio -1).KB determined in guinea pig tracheal spirals with LTE4 as agonist; format: functional, tissue-based; conditions: Trachea
T1 sequence (whole entry): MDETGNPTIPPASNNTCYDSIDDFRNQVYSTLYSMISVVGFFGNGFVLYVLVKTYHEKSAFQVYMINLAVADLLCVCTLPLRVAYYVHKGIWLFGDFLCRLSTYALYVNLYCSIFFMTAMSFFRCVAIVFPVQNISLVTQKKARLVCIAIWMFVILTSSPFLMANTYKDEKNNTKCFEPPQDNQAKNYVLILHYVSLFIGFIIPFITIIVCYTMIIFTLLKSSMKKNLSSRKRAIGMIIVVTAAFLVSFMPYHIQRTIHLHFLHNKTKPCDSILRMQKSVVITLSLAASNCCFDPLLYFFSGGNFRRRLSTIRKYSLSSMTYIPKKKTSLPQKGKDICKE
Outline: (§2)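 Isolated guinea pig tracheal strips in Krebs' buffer with indomethacin (5 μM), 37 °C, 95% O2/5% CO2, resting tension 2 g. Carbachol (30 μM) sets the maximum. Antagonist incubated 30 min, then cumulative LTE4 concentration–response curves in log increments, one curve per tissue. EC50 by linear regression, paired vehicle controls. KB = [antagonist]/(DR − 1) (Furchgott).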

[6] = species on record: Cavia porcellus; test: In vitro antagonism of 8 nM of peptidoleukotriene (LTE4) induced contraction of guinea pig tracheal spirals at 3.3 X E-7M concentration; format: functional, Trachea; outline: as §1
[7] = system: Cavia porcellus; test: In vivo percent protection against aerosolized LTD4 induced dyspnea in guinea pig at 113 umol/kg po (60 minutes post oral dosing); 14/4; format: functional
[8] = system: Cavia porcellus; test: In vivo percent protection against aerosolized LTD4 induced dyspnea in guinea pig at 10 umol/kg po (180 minutes post oral dosing); 37/8; format: functional
[9] = system: Cavia porcellus; test: In vivo percent protection against aerosolized LTD4 induced dyspnea in guinea pig at 30 umol/kg po (180 minutes post oral dosing); 89/8; format: functional
[10] = species on record: Cavia porcellus; test: In vitro antagonism of 8 nM of peptidoleukotriene (LTE4) induced contraction of guinea pig tracheal spirals at 0.01 X E-7M concentration; format: functional, Trachea; outline: as §1
[11] = system: Cavia porcellus; test: In vivo percent protection against aerosolized LTD4 induced dyspnea in guinea pig at 126 umol/kg po (60 minutes post oral dosing); 33/5; format: functional
[12] = species on record: Cavia porcellus; test: In vitro antagonism of 8 nM of peptidoleukotriene (LTE4) induced contraction of guinea pig tracheal spirals at 3 X E-7M concentration; format: functional, Trachea; outline: as §1
[13] = species on record: Cavia porcellus; test: In vitro antagonism of 8 nM of peptidoleukotriene (LTE4) induced contraction of guinea pig tracheal spirals at 10 X E-7M concentration; format: functional, Trachea; outline: as §1
[14] = species on record: Cavia porcellus; test: In vitro antagonism of 8 nM of peptidoleukotriene (LTE4) induced contraction of guinea pig tracheal spirals at 100 X E-7M concentration; Not active; format: functional; conditions: Trachea; outline: as §1
[15] = species on record: Cavia porcellus; test: In vitro antagonism of 8 nM of peptidoleukotriene (LTE4) induced contraction of guinea pig tracheal spirals at 0.1 X E-7M concentration; format: functional, Trachea; outline: as §1
[16] = species on record: Cavia porcellus; test: Dissociation constant KB = [antagonist]/(dose ratio -1). KB determined in guinea pig tracheal spirals with LTE4 as agonist.; format: functional, Trachea; outline: as §2
[17] = species on record: Cavia porcellus; test: In vitro antagonism of 8 nM of peptidoleukotriene (LTE4) induced contraction of guinea pig tracheal spirals at 33 X E-7M concentration; format: functional, Trachea; outline: as §1
[18] = system: Cavia porcellus; test: In vivo percent protection against aerosolized LTD4 induced dyspnea in guinea pig at 100 umol/kg po (60 minutes post oral dosing); 23/6; format: functional
[19] = species on record: Cavia porcellus; test: In vitro antagonism of 8 nM of peptidoleukotriene (LTE4) induced contraction of guinea pig tracheal spirals at 1 X E-7M concentration; format: functional, Trachea; outline: as §1
[20] = species on record: Cavia porcellus; test: In vitro antagonism of 8 nM of peptidoleukotriene (LTE4) induced contraction of guinea pig tracheal spirals at 100 X E-7M concentration; Not significant; format: functional, Trachea; outline: as §1
[21] = species on record: Cavia porcellus; test: In vitro antagonism of 8 nM of peptidoleukotriene (LTE4) induced contraction of guinea pig tracheal spirals at 0.001 X E-7M concentration; format: functional, Trachea; outline: as §1
[22] = system: Cavia porcellus; test: In vivo percent protection against aerosolized LTD4 induced dyspnea in guinea pig at 30 umol/kg po (180 minutes post oral dosing); 43/7; format: functional
[23] = system: Cavia porcellus; test: In vivo percent protection against aerosolized LTD4 induced dyspnea in guinea pig at 1 umol/kg po (180 minutes post oral dosing); 40/6; format: functional

## COc1cc(C(=O)NS(=O)(=O)c2ccccc2)ccc1Cn1ccc2ccc(NC(=O)OC3CCCC3)cc21
[1]
  Protection: 67%
[2]
  Protection: 48%
[3]
  Antagonism: 61%
[4]
  Antagonism: 100%
[5]
  pKB: 9.5

## CCC(C(=O)Nc1ccc2cnn(Cc3ccc(C(=O)O)cc3OC)c2c1)c1ccccc1 (stereo unspecified)
[6]
  Antagonism: 30%
[7]
  Protection: 14%
[5]
  pKB: 7.1

## COc1cc(C(=O)NS(=O)(=O)c2ccccc2)ccc1Cn1ncc2ccc(NC(=O)OC3CCCC3)cc21 [ICI-198615]
[8]
  Protection: 37%
[9]
  Protection: 89%
[10]
  Antagonism: 69%
[3]
  Antagonism: 100%
[5]
  pKB: 10.3

## CCCCOC(=O)Nc1ccc2cnn(Cc3ccc(C(=O)O)cc3OC)c2c1
[6]
  Antagonism: 56%
[11]
  Protection: 33%
[5]
  pKB: 6.7

## CCCCC(CC)C(=O)Nc1ccc2ccn(Cc3ccc(C(=O)NS(=O)(=O)CCCC)cc3OC)c2c1 (stereo unspecified)
[12]
  Antagonism: 63%
[13]
  Antagonism: 100%

## COc1cc(CNS(=O)(=O)c2ccccc2)ccc1Cn1ccc2ccc(NC(=O)OC3CCCC3)cc21
[14]
  Antagonism: inactive

## CCCCOC(=O)Nc1ccc2cnn(Cc3ccc(C(=O)NS(=O)(=O)c4ccccc4)cc3OC)c2c1
[3]
  Antagonism: 77%
[15]
  Antagonism: 100%
[16]
  pKB: 9.2

## COc1cc(C(=O)O)ccc1Cn1ccc2ccc(NC(=O)OC3CCCC3)cc21
[17]
  Antagonism: 100%
[18]
  Protection: 23%
[19]
  Antagonism: 61%
[5]
  pKB: 7.8

## CCCCC(CC)C(=O)Nc1ccc2ccn(Cc3ccc(C(=O)O)cc3OCCCc3ccccc3)c2c1 (stereo unspecified)
[20]
  Antagonism: 18%

## COc1cc(C(=O)NS(=O)(=O)c2ccccc2)ccc1Cn1ncc2ccc(NC(=O)CC3CCCC3)cc21
[21]
  Antagonism: 23%
[10]
  Antagonism: 100%
[16]
  pKB: 10.5

## COc1cc(C(=O)NS(=O)(=O)c2ccccc2)ccc1Cn1ccc2ccc(NC(=O)CC3CCCC3)cc21
[22]
  Protection: 43%
[10]
  Antagonism: 50%
[3]
  Antagonism: 92%
[5]
  pKB: 9.6

## COc1cc(C(=O)NS(=O)(=O)c2ccccc2C)ccc1Cn1ccc2ccc(NC(=O)CC3CCCC3)cc21
[23]
  Protection: 40%
[16]
  pKB: 9.9
